# Measured values from different studies.
# Each line is one published result; the experiments were not run side by side.
# CNR1: Cannabinoid receptor 1 (CNR1, Homo sapiens, UniProt P21554)
# OPRK1: Kappa-type opioid receptor (OPRK1, Homo sapiens, UniProt P41145)
# PFF0160c: Dihydroorotate dehydrogenase (quinone), mitochondrial (PFF0160c, Plasmodium falciparum, UniProt Q08210)
SMILES,target,effect on,action,quantity,result
Cc1c(C(=O)N2CCC(NC(=O)Nc3ccc(C#N)cc3)(c3ccccc3)CC2)nn(-c2ccc(Cl)cc2Cl)c1-c1ccc(Cl)cc1,CNR1,calcium signal,antagonist,Kb,> 10 µM
CNC(=O)[C@@]12C[C@@H]1[C@@H](n1ccc3c(NC)ncnc31)[C@H](O)[C@@H]2O,OPRK1,cell-free assay,,Ki,> 10 µM
Clc1ccc(CSc2nnc(-c3ccccn3)n2Cc2cccs2)cc1Cl,OPRK1,β-arrestin recruitment,agonist,EC50,640 nM
CNc1nc(C#Cc2ccc(Cl)s2)nc2c1ncn2[C@H]1[C@H](O)[C@H](O)[C@]2(C(=O)O)C[C@H]12,OPRK1,cell-free assay,,Ki,> 10 µM
Cc1cc(Nc2ccc(Cl)cc2)n2nc(OCCN(C)C)nc2n1,PFF0160c,enzyme activity,inhibitor,IC50,> 10 µM
Cc1c(C(=O)N[C@H]2CC[C@H](NS(C)(=O)=O)CC2)nn(-c2ccc(Cl)cc2Cl)c1-c1ccc(Cl)cc1,CNR1,calcium signal,antagonist,Kb,> 10 µM
CNCc1nc2nc(C)cc(Nc3ccc(Cl)cc3)n2n1,PFF0160c,enzyme activity,inhibitor,IC50,> 10 µM
CNC(=O)[C@@]12C[C@@H]1[C@@H](n1cnc3c(NC)nc(C#Cc4ccc(F)c(F)c4)nc31)[C@H](O)[C@@H]2O,OPRK1,cell-free assay,,Ki,> 10 µM
COCCc1nc2nc(C)cc(Nc3ccc(Cl)cc3)n2n1,PFF0160c,enzyme activity,inhibitor,IC50,> 10 µM
Cc1c(C(=O)N[C@H]2CC[C@H](N)CC2)nn(-c2ccc(Cl)cc2Cl)c1-c1ccc(Cl)cc1,CNR1,calcium signal,antagonist,Kb,> 10 µM
